Test results as given in ChEMBL document CHEMBL4043308 (J Med Chem, 2018).
Active and inactive are the calls of the source. The rule behind the calls is not given here.

Legend:
Autotaxin [1] = biological target: T1, Autotaxin (Mus musculus, UniProt Q9R1E6); test: Inhibition of mouse ATX-beta using LPC 16:0 as substrate by Amplex Red PLD assay
Autotaxin [2] = biological target: T1, Autotaxin; test: Inhibition of mouse ATX-beta using LPC 18:0 as substrate by Amplex Red PLD assay
Autotaxin [3] = biological target: T1, Autotaxin; test: Inhibition of recombinant mouse ATX expressed in HEK293 cells using FS3 as substrate preincubated for 15 mins followed by substrate addition measured after 30 mins
Autotaxin [4] = biological target: T1, Autotaxin; test: Inhibition of recombinant mouse ATX expressed in HEK293 cells using LPC 17:0 as substrate after 30 mins by LC-MS/MS method
Rattus norvegicus = organism: Rattus norvegicus; test: animal or person; details: Lewis, po, 4 h, read-out: INH
Mus musculus [5] = test: Antifibrotic activity in BLM-induced C57BL/6 mouse pulmonary fibrosis model assessed as improvement in lung architecture at 30 mg/kg, ip qd administered 15 days starting 1 day prior to BLM installation by hematoxylin/eosin staining-based microscopic method; format: functional, organism-based
Summary of the method: (§1)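 Bleomycin model: mice 8–10 weeks, 0.01 U orotracheal bleomycin on day 0, 30 mg/kg ip daily from day −1 to 14 (PBS/5% Tween 80 vehicle), killed day 15. Lungs were fixed in 10% neutral buffered formalin, paraffin-embedded, cut at 4 μm and H&E-stained. Sections were examined by light microscopy at ×100–×300.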

Mus musculus [6] = test: Antifibrotic activity in BLM-induced C57BL/6 mouse pulmonary fibrosis model assessed as decrease in contiguous fibrotic walls at 30 mg/kg, ip qd administered 15 days starting 1 day prior to BLM installation by hematoxylin/eosin staining-based microscopic method; format: functional, organism-based; summary of the method: as §1
Mus musculus [7] = test: Antifibrotic activity in BLM-induced C57BL/6 mouse pulmonary fibrosis model assessed as decrease in fibrotic lesions at 30 mg/kg, ip qd administered 15 days starting 1 day prior to BLM installation by hematoxylin/eosin staining-based microscopic method; format: functional, organism-based; summary of the method: as §1
Mus musculus [8] = test: Antifibrotic activity in BLM-induced C57BL/6 mouse pulmonary fibrosis model assessed as decrease in inflammatory cell influx in bronchoalveolar lavage fluid at 30 mg/kg, ip qd administered 15 days starting 1 day prior to BLM installation by trypan blue assay relative to control; format: functional; parameters: scale not given: the % may be the effect or the level left
Summary of the method: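 Mice (C57BL/6, 8–10 weeks) had orotracheal bleomycin 0.01 U on day 0 and ip dosing at 30 mg/kg daily from day −1 to 14, n = 10. On day 15, lungs were lavaged 3 × 1 mL 0.9% NaCl. BALF was spun at 1200 rpm for 10 min, and pellet cells were counted with 0.4% trypan blue (×10^5 cells/mL). Means ± SE.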

Mus musculus [9] = test: Antifibrotic activity in BLM-induced C57BL/6 mouse pulmonary fibrosis model assessed as decrease in total protein concentration in bronchoalveolar lavage fluid at 30 mg/kg, ip qd administered 15 days starting 1 day prior to BLM installation by Bradford protein assay relative to control; format: functional, organism-based
Summary of the method: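 BALF total protein was measured after orotracheal bleomycin (0.01 U, day 0) and 30 mg/kg ip daily dosing from day −1 to 14. Lavage was done on day 15 with 3 × 1 mL saline, and the supernatant was stored at −80 °C. OD readings were converted to mg/mL using a BSA standard curve (0–2 mg/mL). Means ± SE, paired t test.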

Mus musculus [10] = test: Antifibrotic activity in BLM-induced C57BL/6 mouse pulmonary fibrosis model assessed as decrease in soluble collagen concentration in bronchoalveolar lavage fluid at 30 mg/kg, ip qd administered 15 days starting 1 day prior to BLM installation by Sirius Red assay; format: functional, organism-based
Summary of the method: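 Day-15 BALF from bleomycin-challenged mice given ip drug at 30 mg/kg daily from day −1 to 14. BALF (100 μL) was diluted in 1 mL 0.5 M acetic acid, mixed with an equal volume of Sirius Red (120 μg/mL in 0.5 M acetic acid) and held 30 min at room temperature. After centrifugation, supernatant A540 was read against a rat-tail collagen I standard (0–500 μg/mL).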

Mus musculus [11] = test: Antifibrotic activity in BLM-induced C57BL/6 mouse pulmonary fibrosis model assessed as decrease in ATX activity in bronchoalveolar lavage fluid at 30 mg/kg, ip qd administered 15 days starting 1 day prior to BLM installation by TOOS activity assay; format: functional, organism-based
Summary of the method: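 Male and female C57BL/6 mice (8–10 weeks) got 0.01 U bleomycin in 50 μL saline orotracheally on day 0. Dosing was 30 mg/kg ip once daily from day −1 to 14 in PBS/5% Tween 80 (n = 10). Lungs were lavaged three times with 1 mL saline on day 15. BALF lysoPLD activity was measured by TOOS assay (nmol/min/mL). Means ± SE.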

[12] = Plasma concentration in BLM-induced C57BL/6 mouse pulmonary fibrosis model at 30 mg/kg, ip qd administered 15 days starting 1 day prior to BLM installation measured 1 hr post last dose by LC-MS/MS method; format: ADME, organism-based
Summary of the method: (§2)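 Bleomycin-challenged C57BL/6 mice received 30 mg/kg ip daily from day −1 to 14. Blood was taken 1, 3 and 6 h after the last dose into EDTA (pH 8, final 50 mM). It was centrifuged at 2000g for 20 min at 4 °C, and plasma was stored at −80 °C. Plasma drug levels were quantified by LC–MS/MS (ng/mL).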

Plasma = test: Plasma concentration in BLM-induced C57BL/6 mouse pulmonary fibrosis model at 30 mg/kg, ip qd administered 15 days starting 1 day prior to BLM installation measured 3 to 6 hrs post last dose by LC-MS/MS method; format: ADME, organism-based; details: in vivo; summary of the method: as §2

Row | SMILES | IC50 (Autotaxin [1]) [µM] | also measured
1 | CCOc1ccc(NC(=O)CCCCC(=O)N[C@@H](CCC(=O)NO)C(=O)OC)cc1 | > 5 | –
2 | CCCCCCCCCC(=O)Nc1ccc(CC(=O)NO)cc1 | > 5 | –
3 | COC(=O)[C@H](CCCC(=O)NO)NC(=O)CCCCCCc1ccccc1 | > 5 | –
4 | O=C(CC[C@H](NC(=O)CCCCC(=O)Nc1ccccc1)C(=O)NO)NO | > 5 | –
5 | O=C(Cc1ccc(NC(=O)CCCCC(=O)Nc2ccccc2)cc1)NO | – | IC50 (Autotaxin [2]): 0.2 µM
6 | COC(=O)[C@H](CCC(=O)NO)NC(=O)CCCCC(=O)Nc1ccc(F)cc1 | > 5 | –
7 | O=C(CCN1CCN(C(=O)OCc2cc(Cl)cc(Cl)c2)CC1)c1ccc2[nH]c(=O)oc2c1 | – | IC50 (Autotaxin [3]): 0.0028 µM; IC50 (Autotaxin [4]): 0.0017 µM; inhibition in vivo at 30 mg/kg (Rattus norvegicus): > 95%
8 | CCCC[C@@H](CCCC(=O)NO)NC(=O)CCCCC(=O)Nc1ccccc1 | – | Activity (Mus musculus [5]): Active; Activity (Mus musculus [6]): Active; Activity (Mus musculus [7]): Active; Activity (Mus musculus [8]): 50%; Activity (Mus musculus [9]): Active; Activity (Mus musculus [10]): Active; Activity (Mus musculus [11]): Active; concentration at 1 h [12]: 70 ng/mL; Cp (Plasma): 35 ng/mL
9 | COC(=O)[C@H](CCC(=O)NO)NC(=O)CCCCC(=O)Nc1ccccc1 | 0.4 | –
10 | O=C(O)Cc1ccc(NC(=O)CCCCC(=O)Nc2ccccc2)cc1 | > 5 | –
11 | CCCCCCCCc1ccc(C(=O)Nc2ccc(CC(=O)NO)cc2)cc1 | > 5 | –
12 | O=C(CCCCC(=O)Nc1ccc(CC(=O)C(F)(F)C(F)(F)F)cc1)Nc1ccccc1 | 3 | IC50 (Autotaxin [2]): 0.5 µM
13 | O=C(CCCCC(=O)Nc1ccc(B(O)O)cc1)Nc1ccccc1 | 0.7 | IC50 (Autotaxin [2]): 4 µM
14 | O=C(Cc1ccc(NC(=O)CCCCc2ccc(-c3ccccc3)cc2)cc1)NO | > 5 | –
15 | COC(=O)[C@H](CCCC(=O)NO)NC(=O)CCCCC(=O)Nc1ccccc1 | 0.05 | –
16 | O=C(Cc1ccc(NC(=O)CCCCNC(=O)c2ccc(F)cc2)cc1)NO | > 5 | –
17 | COC(=O)[C@H](CCC(=O)NO)NC(=O)CCCCNC(=O)c1ccccc1 | > 5 | –
18 | COC(=O)[C@H](CCC(=O)NO)NC(=O)CCCCC(=O)Nc1ccc(OC)cc1 | 4.5 | –
